Shown are actives, neighbours in structure and some others; about 4.7% of the full set was active somewhere.
MrgX1 PAM: human MrgX1 positive allosteric modulation, primary screen. hit rate 0.63% among 310,000. AID 588675. Q96LB2. B-score at 10 µM. MrgX1-HEK293, Fluo-4 calcium flux, FDSS; hits give high values;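 active = plate-corrected calcium response at least 3 library SD above typical, normal starting fluorescence, not activating the receptor alone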;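 also: compound read alongside a low EC10 to EC30 dose of BAM8-22 agonist; peak minus trough fluorescence over baseline measured at the second addition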
Target sequence (Q96LB2 whole entry, looked up): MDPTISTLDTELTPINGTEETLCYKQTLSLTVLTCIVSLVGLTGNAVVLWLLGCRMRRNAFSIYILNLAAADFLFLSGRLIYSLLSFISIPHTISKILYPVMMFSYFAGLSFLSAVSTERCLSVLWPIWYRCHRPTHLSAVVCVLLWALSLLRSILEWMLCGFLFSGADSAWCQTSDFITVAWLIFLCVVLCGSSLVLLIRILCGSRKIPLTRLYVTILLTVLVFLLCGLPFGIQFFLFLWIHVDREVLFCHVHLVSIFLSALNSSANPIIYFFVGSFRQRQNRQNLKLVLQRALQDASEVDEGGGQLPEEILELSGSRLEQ
RGS4 pot: RGS4 potentiation or activation. HEK293 M3R/inducible RGS4, carbachol calcium flux Fluo4; hits give low values. B-score at 10 µM. hit rate 0.92% among 310,000;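 active = B-score of the integrated calcium signal more than 4 SD below the library mean, with starting fluorescence not abnormally high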;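 also: negative B-score means reduced calcium response which marks RGS4 activation or potentiation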
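Detection: kinetic calcium fluorescence imaging with Fluo4-AM dye, 2 µM / Material: HEK293 cells with stable M3R and inducible RGS4 / Schedule: recording 10 s baseline at 1 Hz, 100 s post-agonist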
Cl transport mod: modulators of human KCC2 chloride dependent transport; Q9H2X9; KCC2 cells, thallium flux FluoZin-2 fluorescence; B-score of Tl+ flux slope (higher = more flux/activation; lower = inhibition) at 10 µM; hit rate 2.2% among 190,000;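 active = thallium flux slope and its plate-corrected score both differing from the plate sample mean at a set confidence after two filtering rounds, in either direction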;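 also: slope of fluorescence scaled to starting intensity during 10 to 20 s after thallium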
MrgX1 ag: human MrgX1 receptor agonism, primary screen. hit rate 0.44% among 310,000. AID 588627. Q96LB2. MrgX1-HEK293 cells, Fluo-4 calcium fluorescence, agonist mode; hits give high values. B-score at 10 µM;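 active = calcium response B-score plate-corrected fluorescence ratio at least 3 library SD, with starting fluorescence B-score inside 5 SD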
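Material: MrgX1-expressing HEK293 cells; input: 15,000 cells per well; doses: test compound given as first of three sequential additions; schedule: overnight plating before 1 h dye loading; technique: Fluo-4 NW calcium-flux fluorescence, kinetic read; evaluation: baseline-normalised fluorescence change ratio, B-scored; control set: plate-wise positive and negative controls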
RGS4 block: inhibitors of human RGS4. B-score at 10 µM. HEK293 M3R/RGS4 inducible, Fluo-4 calcium flux; hits give high values; triggered by carbachol at its EC20. hit rate 0.45% among 310,000. P49798. AID 463165;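 active = B-score, a plate-corrected calcium signal, over three deviations above library mean, with baseline fluorescence within five deviations of library mean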;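 also: RGS4 expression induced by doxycycline in cells with stable M3 receptor; B-score is computed from the integrated fluorescence ratio over baseline after carbachol; higher B-score means a larger calcium signal and so more RGS4 inhibition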
Target sequence (P49798 whole entry, looked up): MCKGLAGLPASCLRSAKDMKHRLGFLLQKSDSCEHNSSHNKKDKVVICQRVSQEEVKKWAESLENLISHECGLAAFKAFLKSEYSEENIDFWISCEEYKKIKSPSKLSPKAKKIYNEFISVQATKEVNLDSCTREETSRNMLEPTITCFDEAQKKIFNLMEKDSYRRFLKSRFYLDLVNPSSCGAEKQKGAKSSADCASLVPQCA
MrgX1 antag: blocks BAM8-22 activation of human MrgX1 receptor | MRGX1-HEK293 calcium flux, Fluo-4, BAM8-22 antagonism; hits give low values | B-score at 10 µM | hit rate 1.3% among 310,000;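 active = calcium-response B-score plate-corrected more than 3 library SD below zero, starting fluorescence within 5 deviations, no agonist response on first addition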;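 also: peak minus trough fluorescence over baseline after final BAM8-22 challenge near maximal dose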
KCC2 secondary: confirmation of human KCC2 transport modulators | HEK293-KCC2, thallium flux, FluoZin2 fluorescence; hits give high values | hit rate 15% among 3,700 | shares compounds with Cl transport mod | normalised thallium flux (F/F0 slope) at 10 µM | AID 1713;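 active = thallium flux slope above the same plate's solvent-only control mean plus 3 SD; inconclusive = the two replicate wells disagree; inactive = no significant difference from solvent-only control wells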
KCC2 bumet counter: thallium flux persisting under bumetanide in KCC2 cells, counter-screen secondary assay; shares compounds with Cl transport mod; HEK293-KCC2 + bumetanide/ouabain, thallium flux FluoZin2; hits give high values; normalized thallium flux at 10 µM; hit rate 49% among 3,700;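 active = thallium entry rate above the same plate's blocked-transporter control wells by more than 3 SD; inconclusive = the two repeat wells disagree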;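 also: raw slope of fluorescence over initial fluorescence between 10 and 20 s after thallium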
KCC2 sec2: KCC2 (human) modulation, second secondary assay; shares compounds with Cl transport mod; HEK293-KCC2, thallium flux FluoZin2 fluorescence; actives lie on both sides; F/F0 rise rate, 10–20 s post-thallium; normalized thallium flux at 10 µM; hit rate 23% among 3,700;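 active = thallium flux slope more than 3 SD above or below the plate's solvent-only control mean, mostly below; inconclusive = the two repeat wells disagreed; inactive = no significant shift from solvent-only controls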;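 also: raw slope with 0.1% DMSO as baseline and bumetanide as block control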
HEK counter1: acts in parental HEK cells, KCC2 counter-screen; shares compounds with Cl transport mod; HEK293 parental cells, thallium flux FluoZin2, ouabain; baseline-ratio fluorescence slope, 10–20 s after thallium; thallium flux rate (normalised fluorescence) at 10 µM; hit rate 46% among 3,700; AID 1716;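 active = thallium flux rate significantly above the same plate's solvent-only control wells, beyond their mean plus 3 SD; inconclusive = the two replicate wells gave conflicting results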
KCC2 retest ouab: confirmation of human KCC2 modulators with ouabain | HEK293-KCC2, thallium flux FluoZin2 fluorescence; bidirectional: low = inhibitor, high = activator | shares compounds with Cl transport mod | hit rate 48% among 3,700 | raw Tl+ flux slope (below DMSO = inhibition, above = activation) at 10 µM;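 active = thallium flux slope beyond 3 SD from same-plate DMSO control mean in most replicates, usually higher, sometimes lower; inconclusive = repeat tests gave conflicting results; inactive = no significant difference from controls in most replicates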;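 also: slope of initial-normalized fluorescence between seconds 10 and 20 after thallium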
HEK293 Tl flux2: parental HEK flux effect, counter-screen 2; shares compounds with Cl transport mod; HEK293 parental, thallium flux FluoZin-2 fluorescence slope; thallium flux slope at 10 µM; hit rate 33% among 3,700;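 active = thallium flux slope above the same plate's solvent-control mean plus 3 SD in both duplicate wells; inconclusive = duplicate wells that disagreed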;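 also: run without ouabain in cells lacking the KCC2 cotransporter; slope of fluorescence scaled to its starting value between 10 and 20 s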
Starred values were filed as active, the others as inactive; i = inactive; ? = inconclusive; / = no result shown.

SMILES	MrgX1 PAM	RGS4 pot	Cl transport mod	MrgX1 ag	RGS4 block	MrgX1 antag	KCC2 secondary	KCC2 bumet counter	KCC2 sec2	HEK counter1	KCC2 retest ouab	HEK293 Tl flux2
CC(C)CCn1c(O)c(N=Nc2ccccn2)c2ccccc21	i	i	6.9*	i	i	i	0.0092	0.021*	0.035	?	?	0.013
COc1ccc(NC(=O)c2cc3ccc(O)cc3o/c2=N\O)cc1	i	i	/	i	i	i	/	/	/	/	/	/
Cc1cc2oc(=O)cc(CN3CCCCC3)c2cc1C	i	i	/	i	i	i	/	/	/	/	/	/
CCOc1ccc(NC(=S)NNC(=O)c2ccc(Br)cc2)cc1	i	i	24*	i	i	i	0.014*	0.055*	0.039	?	0.046*	?
Cc1ccc(S(=O)(=O)N(CC(=O)NCC2CCCO2)Cc2cccc(C)c2)cc1 (configuration not stated)	i	i	/	i	i	i	/	/	/	/	/	/
Cc1nc(-c2cccc(NC(=O)c3cccs3)c2)cs1	i	i	-1.3	i	i	i	/	/	/	/	/	/
Cc1cccc(N/C(=N\S(=O)(=O)c2ccccc2)C(F)(F)F)c1	i	i	/	i	i	i	0.0053	?	0.029	0.01*	0.02	0.011
COc1ccc(C(=O)NNC(=S)NC(=O)c2ccc(Br)o2)cc1OC	i	i	6.3*	53*	i	i	0.0065	0.021*	0.038*	0.02*	?	0.021*
CCOC(=O)c1cc(C)n(Cc2cccc(OC)c2OC)c1C	i	i	/	i	i	i	0.0065	0.0042	0.03	0.0068	0.017	0.011
Cc1[nH]n(-c2ccccc2)c(=O)c1C(c1ccc(C(=O)O)cc1)c1c(C)[nH]n(-c2ccccc2)c1=O	i	i	0.0035	i	i	i	/	/	/	/	/	/
Cc1ccccc1Cn1c(NC2CCCC2)nc2c1c(=O)[nH]c(=O)n2C	i	i	/	i	i	i	/	/	/	/	/	/
COc1ccc(CCNC(=O)c2c(-c3ccccc3)noc2C)cc1OC	i	i	-0.83	i	i	i	/	/	/	/	/	/
CCN(CC)c1ccc(NC(=O)c2ccccc2F)cc1	i	i	-6.2*	i	i	i	0.017	?	0.029	0.0072	0.014	0.0095
COC(=O)CSc1cc(SCC(=O)OC)c(C#N)c(SCC(=O)OC)c1	i	i	-3.2*	i	i	i	0.0059	0.0046	0.031	?	0.018	0.0099
O=C(Nc1cccc(NC(=O)c2cncc(Br)c2)c1)c1cncc(Br)c1	i	i	/	i	i	i	/	/	/	/	/	/
O=[N+]([O-])c1ccc(Sc2cccc[n+]2[O-])c2nonc12	/	-8.4*	8.4*	/	i	/	0.0096	0.023*	0.03	0.015*	0.023	?
O=C(c1ccc2c(=O)n3c(nc2c1)CCCCC3)N1CCN(c2ccccc2)CC1	i	i	-0.44	i	i	i	/	/	/	/	/	/
O=C(CNC(=O)/C(=C\c1ccc(Br)cc1)NC(=O)c1ccccc1)OCc1ccccc1	i	i	-6.1*	i	i	i	0.0066	0.0046	0.021*	0.0077	0.012*	0.01
N#C/C(=C(/O)c1cccc(F)c1)c1nc2ccccc2s1	i	i	-3*	i	i	i	0.0089	0.006	?	0.0077	0.016*	0.011
COCC(=O)Nc1ncc(S(=O)(=O)c2ccc([N+](=O)[O-])cc2)s1	i	i	0.31	i	i	i	/	/	/	/	/	/
CCOC(=O)c1c(O)cc(C)cc1Nc1ccccc1	i	i	/	i	i	i	/	/	/	/	/	/
COc1ccc(C(=O)N2CCCC2)cc1S(=O)(=O)N1CCOCC1	i	i	0.016	i	i	i	/	/	/	/	/	/
NC(=O)N1CC(O)CC1C(=O)Nc1ccc(Cl)c(Cl)c1 (configuration not stated)	i	i	1.3	i	i	i	0.0056	0.0044	0.032	0.0085	0.02	0.011
COc1ccc(CCn2c(-c3ccccc3)nc3c(c(=O)c4ccccc4n3C)c2=O)cc1	i	i	-0.53	i	i	i	/	/	/	/	/	/
COc1ccc(NC(=O)CN(C)C(=O)C23CC4CC(CC(C4)C2)C3)cc1	i	i	/	i	i	i	/	/	/	/	/	/
SMILES	MrgX1 PAM	RGS4 pot	Cl transport mod	MrgX1 ag	RGS4 block	MrgX1 antag	KCC2 secondary	KCC2 bumet counter	KCC2 sec2	HEK counter1	KCC2 retest ouab	HEK293 Tl flux2
CCCCNc1cc(C(=O)O)cc(S(N)(=O)=O)c1Oc1ccccc1	i	i	-6.4*	i	i	i	0.0063	0.0046	0.023*	0.0064	0.013*	0.0094
Cc1cccc(/C=N/NC(=O)c2cc3c(s2)-c2ccccc2CC3)c1	i	/	0.3	i	/	i	/	/	/	/	/	/
O=S(=O)(Nc1nc(SCc2ccc(Cl)cc2)n[nH]1)c1ccccc1	i	i	-1.6	i	i	i	/	/	/	/	/	/
NS(=O)(=O)c1ccc(NC(=O)CN2CCc3ccccc3C2)cc1	i	i	/	i	i	i	/	/	/	/	/	/
CCCCC(c1nnnn1CC1CCCO1)N1CCN(c2nc3ccccc3s2)CC1 (configuration not stated)	/	i	-4.1*	/	i	/	0.0059	0.0041	0.023*	?	0.012*	0.0095
COc1ccc(S(=O)(=O)N(CCC(=O)O)Cc2ccccc2)cc1	i	i	-3.7*	i	i	i	0.0075	0.0047	0.022*	0.0073	0.015*	0.01
Brc1ccccc1-c1nnc(COc2cccc3cccnc23)o1	i	i	-3*	i	i	i	0.0069	0.0062	0.031	0.0063	0.038*	0.0096
N#C/C(=C(/O)COC(=O)c1ccccc1O)c1nc2ccccc2s1	i	i	-5.1*	i	i	i	0.0063	0.0074	0.029	0.0065	0.016*	0.009
